Experimental data from ChEMBL document CHEMBL1148893, “Nodulisporic acids D-F: structure, biological activities, and biogenetic relationships” (J Nat Prod, 2004).
pIC50: −log10 of the molar value.

Columns and labels:
[1] = Displacement of [35S]nodulisporic amide from Glutamate gated chloride channel alpha subunit/GABA gated chloride channel subunit Rdl in Drosophila melanogaster head membrane
Summary of the method: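 Competition binding against [35S]nodulisporic amide (10 pM ligand) on Drosophila melanogaster head membranes. Compounds prepared as 20 mM DMSO stocks, tested from 10 µM down to 10 pM (0.1 pM for potent ones) in 0.5 log steps, in triplicate. Each compound assayed at least twice; IC50 reported as geometric mean. Where label recovery increased, the highest concentration without "precipitation" is reported instead.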

Ctenocephalides felis = assay: Insecticidal activity against Ctenocephalides felis by artificial membrane feeding assay; type: functional
Summary of the method: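 Ex-vivo artificial membrane feeding assay, 20-25 cat fleas per titration level; compounds dissolved or suspended in bovine blood fed to fleas. LD90 taken as the concentration killing >90% of fleas.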

Compound `C=C(C)[C@H]1Cc2c3c(cc4c5c(n1c24)[C@@]1(C)[C@@H](CC[C@H]2[C@](C)(/C=C/C=C(\C)C(=O)OC)[C@@H](O)CC[C@@]21C)C5)C1=CC(C)(C)OC(C)(C)[C@H]1[C@@H]3O` has a pIC50 [1] of 8.59 and an LD90 (Ctenocephalides felis) of 147.1 µM.
Compound `C=C(C)[C@H]1C(=O)c2c3c(cc4c5c(n1c24)[C@@]1(C)[C@@H](CC[C@H]2[C@](C)(/C=C/C=C(\C)C(=O)OC)[C@@H](O)CC[C@@]21C)C5)C1=CC(C)(C)OC(C)(C)[C@H]1[C@@H]3O` has a pIC50 [1] of 9.37 and an LD90 (Ctenocephalides felis) of 14.4 µM.
In the case of `CC(C)=CCc1c2c(cc3c4c([nH]c13)[C@@]1(C)[C@@H](CC[C@H]3[C@](C)(CC/C=C(\C)C(=O)O)[C@@H](O)CC[C@@]31C)C4)C1=CC(C)(C)OC(C)(C)C1=C2`, the pIC50 [1] was less than 7.00 and the LD90 (Ctenocephalides felis) was 15.3 µM.
In the case of `CC(C)=CCc1cc2[nH]c3c(c2cc1CC=C(C)C)C[C@@H]1CC[C@H]2[C@](C)(CC/C=C(\C)C(=O)O)[C@@H](O)CC[C@]2(C)[C@@]31C`, the pIC50 [1] was 5.67.
`COC(=O)/C(C)=C/CC[C@]1(C)[C@@H](O)CC[C@@]2(C)[C@H]1CC[C@H]1Cc3c([nH]c4cc(CC=C(C)C)c(CC=C(C)C)cc34)[C@@]12C` gave a pIC50 [1] of less than 7.00.
In the case of `C=C(C)[C@H]1C(=O)c2c3c(cc4c5c(n1c24)[C@@]1(C)[C@@H](CC[C@H]2[C@](C)(CC/C=C(\C)C(=O)O)[C@@H](O)CC[C@@]21C)C5)C1=CC(C)(C)OC(C)(C)C1=C3`, the pIC50 [1] was 7.64 and the LD90 (Ctenocephalides felis) was greater than 15.1 µM.
With `C=C(C)[C@H]1C(=O)c2c3c(cc4c5c(n1c24)[C@@]1(C)C(CC[C@H]2[C@](C)(/C=C/C=C(\C)C(=O)O)[C@@H](O)CC[C@@]21C)C5)C1=CC(C)(C)OC(C)(C)C1[C@@H]3O` (stereo not given in full) [NOD ACID A] the pIC50 [1] was 9.57 and the LD90 (Ctenocephalides felis) was 1.5 µM.
For `C=C(C)[C@H]1C(=O)c2c3c(cc4c5c(n1c24)[C@@]1(C)[C@@H](CC[C@@H]2[C@]1(C)CC[C@]1(O)O[C@H](/C=C(\C)C(=O)O)C[C@@]21C)C5)C1=CC(C)(C)OC(C)(C)[C@H]1[C@@H]3O` [NODULISPORIC ACID A1], the pIC50 [1] was 7.98 and the LD90 (Ctenocephalides felis) was 7.3 µM.
Work on `C=C(C)[C@H]1C(=O)c2c3c(cc4c5c(n1c24)[C@@]1(C)[C@@H](CC[C@H]2[C@](C)(CC/C=C(\C)C(=O)O)[C@@H](O)CC[C@@]21C)C5)C1=CC(C)(C)OC(C)(C)[C@H]1[C@@H]3O` [NODULISPORIC ACID A4] yielded a pIC50 [1] of 8.62 and an LD90 (Ctenocephalides felis) of 14.7 µM.
In the case of `C=C(C)[C@H]1C(=O)c2c3c(cc4c5c(n1c24)[C@@]1(C)[C@@H](CC[C@@H]2[C@]1(C)CC[C@]1(O)O[C@H]([C@H](O)[C@H](C)C(=O)O)C[C@@]21C)C5)C1=CC(C)(C)OC(C)(C)[C@H]1[C@@H]3O` [NODULISPORIC ACID A12], the pIC50 [1] was 7.15 and the LD90 (Ctenocephalides felis) was 14 µM.
For `C=C(C)[C@H]1Cc2c3c(cc4c5c(n1c24)[C@@]1(C)[C@@H](CC[C@@H]2[C@]1(C)CC[C@]1(O)O[C@H](/C=C(\C)C(=O)O)C[C@@]21C)C5)C1=CC(C)(C)OC(C)(C)[C@H]1[C@@H]3O` [NODULISPORIC ACID B1], the pIC50 [1] was 6.92 and the LD90 (Ctenocephalides felis) was greater than 147.7 µM.
Work on `C=C(C)[C@H]1Cc2c3c(cc4c5c(n1c24)[C@@]1(C)[C@@H](CC[C@@H]2[C@]1(C)CC[C@]1(O)O[C@H]([C@H](O)[C@H](C)C(=O)O)C[C@@]21C)C5)C1=CC(C)(C)OC(C)(C)[C@H]1[C@@H]3O` [NODULISPORIC ACID B2] yielded a pIC50 [1] of 7.00 and an LD90 (Ctenocephalides felis) greater than 142.9 µM.
With `CC(C)=CCc1c2c(cc3c4c([nH]c13)[C@@]1(C)[C@@H](CC[C@@H]3[C@]1(C)CC[C@]1(O)O[C@H](/C=C(\C)C(=O)O)C[C@@]31C)C4)C1=CC(C)(C)OC(C)(C)[C@H]1[C@@H]2O` [NODULISPORIC ACID C1] the pIC50 [1] was 7.28 and the LD90 (Ctenocephalides felis) was greater than 146.2 µM.
`CC(C)=CCc1c2c(cc3c4c([nH]c13)[C@@]1(C)[C@@H](CC[C@@H]3[C@]1(C)CC[C@]1(O)O[C@H]([C@H](O)[C@H](C)C(=O)O)C[C@@]31C)C4)C1=CC(C)(C)OC(C)(C)[C@H]1[C@@H]2O` [NODULISPORIC ACID C2] gave a pIC50 [1] of 7.15 and an LD90 (Ctenocephalides felis) greater than 142.5 µM.
With `CC(C)=CCc1c2c(cc3c4c([nH]c13)[C@@]1(C)[C@@H](CC[C@H]3[C@](C)(/C=C/C=C(\C)C(=O)O)[C@@H](O)CC[C@@]31C)C4)C1=CC(C)(C)OC(C)(C)[C@H]1[C@@H]2O` [NODULISPORIC ACID C] the pIC50 [1] was 8.28 and the LD90 (Ctenocephalides felis) was 15 µM.
`COC(=O)/C(C)=C/[C@@H]1C[C@@]2(C)[C@@H]3CC[C@H]4Cc5c([nH]c6cc7c(cc56)C5=CC(C)(C)OC(C)(C)[C@H]5C7)[C@]4(C)[C@@]3(C)CC[C@]2(O)O1` [NODULISPORIC ACID D1 METHYL ESTER] gave a pIC50 [1] of less than 7.00.
With `C/C(=C\[C@@H]1C[C@@]2(C)[C@@H]3CC[C@H]4Cc5c([nH]c6cc7c(cc56)C5=CC(C)(C)OC(C)(C)[C@H]5C7)[C@]4(C)[C@@]3(C)CC[C@]2(O)O1)C(=O)O` [NODULISPORIC ACID D1] the pIC50 [1] was less than 5.00.
Compound `COC(=O)[C@@H](C)[C@@H](O)[C@@H]1C[C@@]2(C)[C@@H]3CC[C@H]4Cc5c([nH]c6cc7c(cc56)C5=CC(C)(C)OC(C)(C)[C@H]5C7)[C@]4(C)[C@@]3(C)CC[C@]2(O)O1` [NODULISPORIC ACID D2 METHYL ESTER] has a pIC50 [1] of less than 5.00.
For `C[C@H](C(=O)O)[C@@H](O)[C@@H]1C[C@@]2(C)[C@@H]3CC[C@H]4Cc5c([nH]c6cc7c(cc56)C5=CC(C)(C)OC(C)(C)[C@H]5C7)[C@]4(C)[C@@]3(C)CC[C@]2(O)O1` [NODULISPORIC ACID D2], the pIC50 [1] was 7.66.
`C/C(=C\C=C\[C@]1(C)C(=O)CC[C@@]2(C)[C@H]1CC[C@H]1Cc3c([nH]c4cc5c(cc34)C3=CC(C)(C)OC(C)(C)[C@H]3C5)[C@@]12C)C(=O)O` [NODULISPORIC ACID D3] gave a pIC50 [1] of less than 6.00.
`COC(=O)/C(C)=C/C=C/[C@]1(C)[C@@H](O)CC[C@@]2(C)[C@H]1CC[C@H]1Cc3c([nH]c4cc5c(cc34)C3=CC(C)(C)OC(C)(C)[C@H]3C5)[C@@]12C` [NODULISPORIC ACID D METHYL ESTER] gave a pIC50 [1] of less than 7.00.
With `C/C(=C\CC[C@]1(C)[C@@H](O)CC[C@@]2(C)[C@H]1CC[C@H]1Cc3c([nH]c4ccccc34)[C@@]12C)C(=O)O` [NODULISPORIC ACID F] the pIC50 [1] was less than 5.00 and the LD90 (Ctenocephalides felis) was 45.9 µM.
In the case of `C=C(C)[C@H]1Cc2c3c(cc4c5c(n1c24)[C@@]1(C)[C@@H](CC[C@H]2[C@](C)(/C=C/C=C(\C)C(=O)O)[C@@H](O)CC[C@@]21C)C5)C1=CC(C)(C)OC(C)(C)[C@H]1[C@@H]3O` [NODULISPORIC ACIDS B], the pIC50 [1] was 7.76 and the LD90 (Ctenocephalides felis) was 150 µM.
With `C/C(=C\C=C\[C@]1(C)[C@@H](O)CC[C@@]2(C)[C@H]1CC[C@H]1Cc3c([nH]c4cc5c(cc34)C3=CC(C)(C)OC(C)(C)[C@H]3C5)[C@@]12C)C(=O)O` [NODULISPORIC ACID] the pIC50 [1] was less than 6.00 and the LD90 (Ctenocephalides felis) was 92.6 µM.
